Reference: ChEMBL document CHEMBL1149811, “Synthesis of novel 4,6-disubstituted quinazoline derivatives, their anti-inflammatory and anti-cancer activity (cytotoxic) against U937 leukemia cell lines” (Eur J Med Chem, 2008)
In brackets after ≈: the same amount, converted by molar mass.

Key:
Rattus norvegicus [1] = experiment: Antiinflammatory activity in Wistar rat assessed as inhibition of carrageenan-induced paw edema at 100 mg/kg, po; format: functional
Method in brief: (§1)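 Male Wistar rats, fasted overnight, three per group. Given orally as 1% gum acacia suspension (test 100 mg/kg, indomethacin 10 mg/kg; controls vehicle). One hour later, 0.1 ml of 1% carrageenan injected sub-plantar into left hind paw. Paw volume measured by digital plethysmometer before carrageenan and at 3 h. Percent inhibition per rat versus mean control paw volume, reported as mean ± SE.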

U-937 = experiment: Cytotoxicity against human U937 cells after 2 days by MTT assay; format: functional, cell-based; conditions: U-937, 48 h
Method in brief: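 U937 human histocytic lymphoma cells grown in RPMI-1640 with 10% FBS at 37 °C under CO2. Seeded at 2 × 10^4 cells/well and compounds added after 24 h. Viability read after two days by MTT (4 h at 37 °C, formazan dissolved in DMSO, absorbance 570 nm). Percent inhibition versus untreated control; IC50 (50% cell-number decrease) by linear regression; mean ± SE of four observations.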

Rattus norvegicus [2] = experiment: Antiinflammatory activity in Wistar rat assessed as inhibition of carrageenan-induced paw edema at 10 mg/kg, po; format: functional; method in brief: as §1

Compound	inhibition in vivo at 100 mg/kg (Rattus norvegicus [1]) [%]	IC50 (U-937) [µg/mL]	inhibition in vivo at 10 mg/kg (Rattus norvegicus [2]) [%]
C[C@H](Nc1nc(-c2ccccc2)nc2ccccc12)C(=O)O	9.3	–	–
O=C(O)[C@H](Cc1ccccc1)Nc1nc(-c2ccccc2)nc2ccccc12	0	–	–
CC[C@H](C)[C@H](Nc1nc(-c2ccccc2)nc2ccc(I)cc12)C(=O)O	0	52.4 (≈ 114 µM)	–
CC[C@H](C)[C@H](Nc1nc(-c2ccccc2)nc2ccc(Br)cc12)C(=O)O	0	32 (≈ 77.3 µM)	–
O=C(O)[C@H](Cc1c[nH]c2ccccc12)Nc1nc(-c2ccccc2)nc2ccc(Br)cc12	0	37.9 (≈ 77.8 µM)	–
O=C(O)[C@H](Cc1ccccc1)Nc1nc(-c2ccccc2)nc2ccc(Br)cc12	0	50.4 (≈ 112 µM)	–
O=C(O)[C@H](Cc1c[nH]c2ccccc12)Nc1nc(-c2ccccc2)nc2ccc(I)cc12	0	46.1 (≈ 86.3 µM)	–
COc1cc([C@@H]2c3cc4c(cc3[C@@H](O[C@@H]3O[C@@H]5CO[C@@H](C)O[C@H]5[C@H](O)[C@H]3O)[C@H]3COC(=O)[C@H]23)OCO4)cc(OC)c1O [ETOPOSIDE]	–	10.6 (≈ 17.9 µM)	–
O=C(O)CNc1nc(-c2ccccc2)nc2ccc(Br)cc12	0	–	–
COc1ccc2c(c1)c(CC(=O)O)c(C)n2C(=O)c1ccc(Cl)cc1 [INDOMETHACIN]	–	–	48
O=C(O)[C@H](Cc1c[nH]c2ccccc12)Nc1nc(-c2ccccc2)nc2ccccc12	1.8	74.8 (≈ 183 µM)	–
O=C(O)CNc1nc(-c2ccccc2)nc2ccc(I)cc12	0	–	–
O=C(O)CNc1nc(-c2ccccc2)nc2ccccc12	0	–	–
O=C(O)[C@H](Cc1ccccc1)Nc1nc(-c2ccccc2)nc2ccc(I)cc12	3.7	16.1 (≈ 32.5 µM)	–
C[C@H](Nc1nc(-c2ccccc2)nc2ccc(Br)cc12)C(=O)O	0	104 (≈ 280 µM)	–
C[C@H](Nc1nc(-c2ccccc2)nc2ccc(I)cc12)C(=O)O	6.5	–	–
CC[C@H](C)[C@H](Nc1nc(-c2ccccc2)nc2ccccc12)C(=O)O	4.1	121 (≈ 360 µM)	–
